From ChEMBL document CHEMBL1828509, “Synthesis, pharmacological evaluation and docking studies of coumarin derivatives” (2011)

Columns and labels:
Format in all cases: functional
[1] = system: Rattus norvegicus; test: Antiinflammatory activity in Wistar albino rat assessed as inhibition of carrageenan-induced paw edema at 20 mg/kg, po administered 30 mins before carrageenan challenge measured after 2 hrs by plethysmograph
Outline: (§1)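 Male Wistar albino rats (150–200 g), six per group, dosed orally with 20 mg/kg suspension; control got 0.1 ml of 1% gum acacia suspension orally. After 30 min, 0.1 ml of 1% carrageenan in normal saline injected sub-plantar into the right hind paw. Paw volume measured by plethysmograph at 0, 1, 2, 3 and 4 h; percent edema inhibition versus control at matching time.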

[2] = system: Escherichia coli; test: Antimicrobial activity against Escherichia coli MTCC 4315 at 50 ug/ml; conditions: read-out: IZ
[3] = system: Rattus norvegicus; test: Antiinflammatory activity in Wistar albino rat assessed as inhibition of carrageenan-induced paw edema at 20 mg/kg, po administered 30 mins before carrageenan challenge measured after 1 hr by plethysmograph; outline: as §1
[4] = system: Rattus norvegicus; test: Antiinflammatory activity in Wistar albino rat assessed as inhibition of carrageenan-induced paw edema at 20 mg/kg, po administered 30 mins before carrageenan challenge measured after 4 hrs by plethysmograph; outline: as §1
[5] = system: Rattus norvegicus; test: Antiinflammatory activity in Wistar albino rat assessed as inhibition of carrageenan-induced paw edema at 20 mg/kg, po administered 30 mins before carrageenan challenge measured after 3 hrs by plethysmograph; outline: as §1
[6] = system: Mus musculus; test: Analgesic activity in mouse assessed as inhibition of acetic acid-induced writhing administered 30 mins before acetic acid challenge measured after 30 mins relative to control; parameters: concentration or dose not given beside the values
Outline: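 Groups of six mice (20–30 g, both sexes, pregnant females excluded) dosed with test compound; 30 min later 0.25 ml/mouse of 0.5% acetic acid given i.p. Writhes counted over the next 30 min. Mean writhes per group ± SE; percent decrease versus untreated control mice.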

[7] = system: Bacillus subtilis; test: Antimicrobial activity against Bacillus subtilis MTCC 1789 at 25 ug/ml; conditions: read-out: IZ
[8] = system: Bacillus subtilis; test: Antimicrobial activity against Bacillus subtilis MTCC 1789 at 10 ug/ml; conditions: read-out: IZ
[9] = system: Bacillus subtilis; test: Antimicrobial activity against Bacillus subtilis MTCC 1789 at 50 ug/ml; conditions: read-out: IZ
[10] = system: Aspergillus niger; test: Antifungal activity against Aspergillus niger MTCC 282 at 25 ug/ml; conditions: read-out: IZ
[11] = system: Candida albicans; test: Antifungal activity against Candida albicans MTCC 183 at 25 ug/ml; conditions: read-out: IZ
[12] = system: Escherichia coli; test: Antimicrobial activity against Escherichia coli MTCC 4315 at 25 ug/ml; conditions: read-out: IZ
[13] = system: Aspergillus niger; test: Antifungal activity against Aspergillus niger MTCC 282 at 10 ug/ml; conditions: read-out: IZ
[14] = system: Aspergillus niger; test: Antifungal activity against Aspergillus niger MTCC 282 at 50 ug/ml; conditions: read-out: IZ
[15] = system: Candida albicans; test: Antifungal activity against Candida albicans MTCC 183 at 10 ug/ml; conditions: read-out: IZ
[16] = system: Escherichia coli; test: Antimicrobial activity against Escherichia coli MTCC 4315 at 10 ug/ml; conditions: read-out: IZ
[17] = system: Candida albicans; test: Antifungal activity against Candida albicans MTCC 183 at 50 ug/ml; conditions: read-out: IZ

SMILES | inhibition in vivo at 20 mg/kg [1] [%] | zone of inhibition at 50 µg/mL [2] [mm] | inhibition in vivo at 20 mg/kg [3] [%] | inhibition in vivo at 20 mg/kg [4] [%] | inhibition in vivo at 20 mg/kg [5] [%] | Activity [6] [%] | zone of inhibition at 25 µg/mL [7] [mm] | zone of inhibition at 10 µg/mL [8] [mm] | zone of inhibition at 50 µg/mL [9] [mm] | zone of inhibition at 25 µg/mL [10] [mm] | zone of inhibition at 25 µg/mL [11] [mm] | zone of inhibition at 25 µg/mL [12] [mm] | zone of inhibition at 10 µg/mL [13] [mm] | zone of inhibition at 50 µg/mL [14] [mm] | zone of inhibition at 10 µg/mL [15] [mm] | zone of inhibition at 10 µg/mL [16] [mm] | zone of inhibition at 50 µg/mL [17] [mm]
Cc1cc(=O)oc2cc(OC(=O)CNc3ccccc3)ccc12 | 29.4 | 10.4 | 10.7 | 13.7 | 30.8 | 24 | 11.8 | 10.4 | 12.6 | 10.2 | – | – | – | – | – | – | –
Cc1cc(=O)oc2cc(OC(=O)CNc3ccccc3[N+](=O)[O-])ccc12 | 16.6 | – | 21.4 | 15.2 | 15.9 | 28 | 12.4 | 11.2 | 13.7 | – | 10.4 | 10.1 | 10.1 | – | – | – | –
Cc1cc(=O)oc2cc(OC(=O)CNc3cccc([N+](=O)[O-])c3)ccc12 | 30.7 | 11.1 | 28.5 | 32.2 | 34 | 13 | 11.2 | – | 13.4 | 10.5 | – | 11.3 | – | 11.4 | 10.5 | 10.3 | –
Cc1cc(=O)oc2cc(OC(=O)CNc3ccc([N+](=O)[O-])cc3)ccc12 | 17.9 | 16.9 | 12.5 | 23.7 | 20.2 | 28 | 12.1 | 10.2 | 13.4 | – | 10.2 | 14.2 | – | 10.2 | – | 12.2 | 11.4
Cc1cc(=O)oc2cc(OC(=O)CNc3ccccc3Cl)ccc12 | 11.5 | 12.6 | 21.4 | 23.7 | 12.8 | 21 | – | – | – | 10.2 | – | 10.8 | – | 12.4 | – | – | 10.4
Cc1cc(=O)oc2cc(OC(=O)CNc3ccc(Cl)cc3)ccc12 | 23 | 12.6 | 10.7 | 16.1 | 15.9 | 11 | – | – | 12.3 | 10.2 | 12.2 | 10.8 | – | 12.1 | 10.6 | – | 13.4
COc1ccccc1NCC(=O)Oc1ccc2c(C)cc(=O)oc2c1 | 15.3 | 10.2 | 10.7 | 19.4 | 26.6 | 28 | 11.4 | 10.2 | – | – | – | – | 10.4 | 12.4 | – | – | 12.4
COc1ccc(NCC(=O)Oc2ccc3c(C)cc(=O)oc3c2)cc1 | 33.3 | – | 30.3 | 28.8 | 37.2 | 17 | 13.3 | 11.2 | 14.4 | 13.2 | 12.4 | 11.2 | – | 14.1 | 10.2 | 10.5 | 13.2
Cc1ccccc1NCC(=O)Oc1ccc2c(C)cc(=O)oc2c1 | 15.3 | – | 12.5 | 19.4 | 17 | 23 | – | – | 11.6 | 12.4 | – | 10.5 | 10.6 | 13.1 | – | – | 12.2
Cc1cccc(NCC(=O)Oc2ccc3c(C)cc(=O)oc3c2)c1 | 15.3 | 16.9 | 12.5 | 23.7 | 15.9 | 13 | 12.4 | 10.5 | 13.6 | 12.2 | 13.4 | 14 | – | 13.4 | 11.4 | 11 | 14.4
Cc1ccc(NCC(=O)Oc2ccc3c(C)cc(=O)oc3c2)cc1 | 20.5 | 14 | 14.2 | 6.7 | 20.2 | 28 | – | – | 12.3 | 10.5 | – | 13 | – | 11.4 | – | 11.2 | 12.4
Cc1cc(=O)oc2cc(OC(=O)CNN3C=NNC3)ccc12 | 42.3 | 16.2 | 42.8 | 22.2 | 27.6 | 37 | 14.3 | 12.5 | 18.1 | 13.6 | 13.4 | 14.1 | 11.2 | – | 12.4 | – | 15.4
Cc1cc(=O)oc2cc(OC(=O)CNc3nc4ccccc4s3)ccc12 | 35.9 | 14.5 | 30.3 | 40.6 | 40.4 | 35 | – | 10.4 | 18.1 | – | 12.2 | – | – | 12.4 | 13.4 | – | –
Cc1cc(=O)oc2cc(OC(=O)CNc3nccs3)ccc12 | 37.1 | 18.4 | 39.2 | 32.3 | 47.8 | 45 | 14.4 | 10.4 | 16.9 | 15.4 | – | 10.2 | 13.4 | 16.5 | 10.1 | – | 12.4
NCC[C@H](O)C(=O)N[C@@H]1C[C@H](N)[C@@H](O[C@H]2O[C@H](CN)[C@@H](O)[C@H](O)[C@H]2O)[C@H](O)[C@H]1O[C@H]1O[C@H](CO)[C@@H](O)[C@H](N)[C@H]1O [AMIKACIN] | – | 20 | – | – | – | – | – | – | – | – | – | 16.2 | – | – | – | 14 | –
COC1=CC(=O)C[C@@H](C)[C@]12Oc1c(Cl)c(OC)cc(OC)c1C2=O [GRISEOFULVIN] | – | – | – | – | – | – | – | – | – | – | 14.2 | – | – | – | 12.6 | – | 18.2
COc1ccc2c(c1)c(CC(=O)O)c(C)n2C(=O)c1ccc(Cl)cc1 [INDOMETHACIN] | 67.9 | – | 53.5 | 57.6 | 68.8 | 56 | – | – | – | – | – | – | – | – | – | – | –
CN[C@H](CC(C)C)C(=O)N[C@H]1C(=O)N[C@@H](CC(N)=O)C(=O)N[C@H]2C(=O)N[C@H]3C(=O)N[C@H](C(=O)N[C@H](C(=O)O)c4cc(O)cc(O)c4-c4cc3ccc4O)[C@H](O)c3ccc(c(Cl)c3)Oc3cc2cc(c3O[C@@H]2O[C@H](CO)[C@@H](O)[C@H](O)[C@H]2O[C@H]2C[C@](C)(N)[C@H](O)[C@H](C)O2)Oc2ccc(cc2Cl)[C@H]1O [VANCOMYCIN] | – | – | – | – | – | – | 18.2 | 14.2 | 20.1 | – | – | – | – | – | – | – | –
